Results on 20 molecules are retold here after ChEMBL document CHEMBL2016480, “Structure-based ligand design of novel bacterial RNA polymerase inhibitors” (ACS Med Chem Lett, 2011).

The subject of experiment [1] is Escherichia coli. In words: Inhibition of Escherichia coli DNA dependent RNA polymerase at 100 uM after 2 hrs by SYBR Green-based spectrophotometric analysis. Put shortly: (§1)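 In vitro transcription assay with E. coli RNA polymerase on a Kool NC-45 RNAP template. Activity was reported as IC50 or as percentage inhibition at 100 μM compound.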
The test system of experiment [2] is Staphylococcus aureus. The experiment can be described thus: Antibacterial activity against Staphylococcus aureus SH1000 expressing rsbU gene. The format is functional. The gist of the method:
(§2)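 MICs by standard susceptibility testing per British Society for Antimicrobial Chemotherapy guidelines, run in triplicate. For the PMBN lines, tests were repeated with polymyxin B nonapeptide added as an outer-membrane permeabilizer.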

In experiment [3] the test system is Staphylococcus aureus. The experiment can be described thus: Antibacterial activity against Staphylococcus aureus SH1000 expressing rsbU gene in the presence of polymyxin B nonapeptide. In kind it is functional. The gist of the method: as §2
Experiment [4] has as its system Escherichia coli. In words: Antibacterial activity against Escherichia coli 1411 expressing lacI3, lacZ118, proB, trp, nalA, rpsL in the presence of polymyxin B nonapeptide. In kind it is functional. The gist of the method:
as §2

For experiment [5], the system named is Escherichia coli. The experiment can be described thus: Antibacterial activity against kanamycin-resistant,acrAB::Tn903 deficient Escherichia coli SM1411 expressing lacI3, lacZ118, proB, trp, nalA, rpsL in the presence of polymyxin B nonapeptide. In kind it is functional.
For experiment [6], the system named is Escherichia coli. The experiment can be described thus: Antibacterial activity against kanamycin-resistant,acrAB::Tn903 deficient Escherichia coli SM1411 expressing lacI3, lacZ118, proB, trp, nalA, rpsL. In kind it is functional.
For experiment [7], the system named is Escherichia coli. In words: Antibacterial activity against Escherichia coli 1411 expressing lacI3, lacZ118, proB, trp, nalA, rpsL. In kind it is functional. Put shortly:
as §2

For experiment [8], the system named is Bacillus subtilis. The experiment can be described thus: Antibacterial activity against Bacillus subtilis 1S34 in the presence of polymyxin B nonapeptide. In kind it is functional. The gist of the method:
as §2

The test system of experiment [9] is Bacillus subtilis. In words: Antibacterial activity against Bacillus subtilis 1S34. In kind it is functional. The gist of the method: as §2
A short description of experiment [10]: Inhibition of chymotrypsin at 100 uM. The gist of the method: (§3)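 Counter-screens for promiscuous inhibition using malate dehydrogenase and chymotrypsin enzyme assays. Activity was reported as percentage inhibition at 100 μM compound.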
The subject of another experiment is Saccharomyces cerevisiae. In words: Inhibition of yeast RNA polymerase 2 at 100 uM. The gist of the method: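 Selectivity assay against yeast RNA polymerase II. Activity was reported as percentage inhibition at 100 μM compound.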
Experiment [11] can be described thus: Inhibition of malate dehydrogenase at 100 uM. Put shortly:
as §3

Experiment [12] in a line: Inhibition of Escherichia coli DNA dependent RNA polymerase after 2 hrs by SYBR Green-based spectrophotometric analysis. The gist of the method: as §1

As usually defined, the inhibition is the change of the read-out against control, counted positive when it falls. As usually defined, the MIC is the smallest concentration in the dilution series that meets the test's criterion for growth inhibition. Consider `N#Cc1ccc(C(=O)Nc2ccc(-c3ccccc3)nc2)cc1`, for which the inhibition in the experiment on Escherichia coli [1] is 10.9%. Also, the MIC in the experiment on Staphylococcus aureus [2], in the experiment on Staphylococcus aureus [3], with Escherichia coli [4], in the experiment with Escherichia coli [5], in the experiment with Escherichia coli [6] and in the experiment on Escherichia coli [7] was > 256 µg/mL each time. The minimum inhibitory concentration (MIC) with Bacillus subtilis [8] and against Bacillus subtilis [9] was > 256 µg/mL each time.
In the experiment on Escherichia coli [1], `NS(=O)(=O)c1ccc(C(=O)Nc2cnc3ccccc3c2)cc1` displayed an inhibition of 0%. In addition, the minimum inhibitory concentration (MIC) with Staphylococcus aureus [2], in the experiment on Staphylococcus aureus [3], in the experiment with Escherichia coli [4], in the experiment on Escherichia coli [5], against Escherichia coli [6] and against Escherichia coli [7] was > 256 µg/mL each time. Further, the MIC with Bacillus subtilis [8] and against Bacillus subtilis [9] was > 256 µg/mL throughout.
As for `CS(=O)(=O)c1ccc(C(=O)Nc2ccc(-n3cncn3)nc2)cc1`, in the experiment with Escherichia coli [1], the inhibition was 0%. In addition, the MIC in the experiment with Staphylococcus aureus [2], in the experiment on Staphylococcus aureus [3], in the experiment on Escherichia coli [4], in the experiment on Escherichia coli [5], against Escherichia coli [6] and with Escherichia coli [7] was > 256 µg/mL in each case. Also, the minimum inhibitory concentration (MIC) in the experiment with Bacillus subtilis [8] and in the experiment on Bacillus subtilis [9] was > 256 µg/mL throughout.
The IC50 is the concentration needed to halve the response being measured. Low values mean higher potency, high ones lower potency. As to `N#Cc1ccc(C(=O)Nc2ccc(-n3cncn3)nc2)cc1`, the inhibition amounted to 0% in [10], 12% in the experiment with Saccharomyces cerevisiae and 0% in [11]. Besides, the MIC against Staphylococcus aureus [2], in the experiment on Staphylococcus aureus [3], in the experiment on Escherichia coli [4], in the experiment with Escherichia coli [5], against Escherichia coli [6] and against Escherichia coli [7] was > 256 µg/mL throughout. Moreover, the MIC in the experiment on Bacillus subtilis [8] and against Bacillus subtilis [9] was > 256 µg/mL in each case. Besides, in experiment [12], the IC50 was determined as 9.9 µM.
Take `NS(=O)(=O)c1ccc(C(=O)Nc2ccc(N3CCOCC3)nc2)cc1`: the inhibition in the experiment on Escherichia coli [1] came to 0%. Also, the MIC with Staphylococcus aureus [2], with Staphylococcus aureus [3], in the experiment with Escherichia coli [4], in the experiment with Escherichia coli [5], in the experiment on Escherichia coli [6] and with Escherichia coli [7] was > 256 µg/mL throughout. Further, the MIC in the experiment on Bacillus subtilis [8] and in the experiment on Bacillus subtilis [9] was > 256 µg/mL throughout.
As to `O=C(O)c1ccc(C(=O)Nc2ccc(-n3ccnc3)nc2)cc1`, in the experiment with Escherichia coli [1], the inhibition is 0%. For the same molecule, the MIC against Staphylococcus aureus [2], with Staphylococcus aureus [3], in the experiment on Escherichia coli [4], in the experiment with Escherichia coli [5], in the experiment on Escherichia coli [6] and in the experiment on Escherichia coli [7] was > 256 µg/mL throughout. For the same molecule, the MIC in the experiment on Bacillus subtilis [8] and with Bacillus subtilis [9] was > 256 µg/mL throughout.
`NS(=O)(=O)c1ccc(C(=O)Nc2ccc(-n3cncn3)nc2)cc1`: the inhibition in experiment [10] was found to be 0.6%; in the experiment with Saccharomyces cerevisiae, 9.3%; in experiment [11] it was 1.4%. Moreover, the MIC in the experiment with Staphylococcus aureus [2], in the experiment on Staphylococcus aureus [3], in the experiment on Escherichia coli [4], with Escherichia coli [5], against Escherichia coli [6] and against Escherichia coli [7] was > 256 µg/mL each time. Besides, the MIC with Bacillus subtilis [8] and against Bacillus subtilis [9] was > 256 µg/mL throughout. The molecule further showed an IC50 in experiment [12] of 13.7 µM.
Turning to `NC(=O)c1ccc(C(=O)Nc2ccc(-n3ccnc3)nc2)cc1`, the inhibition in [10] turned out to be 0.1%; in the experiment on Saccharomyces cerevisiae, 10.5%; in experiment [11], 0%. Further, the MIC in the experiment on Staphylococcus aureus [2], with Staphylococcus aureus [3], in the experiment with Escherichia coli [4], in the experiment with Escherichia coli [5], against Escherichia coli [6] and against Escherichia coli [7] was > 256 µg/mL each time. Also, the MIC in the experiment on Bacillus subtilis [8] and with Bacillus subtilis [9] was > 256 µg/mL each time. For the same molecule, in experiment [12], the IC50 is 11.9 µM.
As for `NS(=O)(=O)c1ccc(C(=O)Nc2ccc(OCc3ccccn3)nc2)cc1`, the MIC in the experiment on Staphylococcus aureus [2], in the experiment with Staphylococcus aureus [3], in the experiment with Escherichia coli [4], with Escherichia coli [5], against Escherichia coli [6] and against Escherichia coli [7] was > 256 µg/mL throughout. Further, the MIC in the experiment with Bacillus subtilis [8] and in the experiment with Bacillus subtilis [9] was > 256 µg/mL throughout. This molecule returned a half-inhibitory concentration (IC50) in experiment [12] of 151 µM.
On to `N#Cc1ccc(C(=O)Nc2ccc(-n3ccnc3)nc2)cc1`, for which the inhibition in experiment [10] turned out to be 1.8%; in the experiment on Saccharomyces cerevisiae, 17.6%; in [11], 0.6%. In addition, the minimal inhibitory concentration (MIC) in the experiment with Staphylococcus aureus [2], in the experiment with Staphylococcus aureus [3], in the experiment with Escherichia coli [4], in the experiment on Escherichia coli [5], with Escherichia coli [6] and in the experiment with Escherichia coli [7] was > 256 µg/mL each time. Also, the MIC in the experiment with Bacillus subtilis [8] and in the experiment on Bacillus subtilis [9] was > 256 µg/mL throughout. Besides, the 50% inhibitory concentration (IC50) in experiment [12] turned out to be 7.2 µM.
For `NS(=O)(=O)c1ccc(C(=O)Nc2ccc(-n3ccnc3)nc2)cc1`, the inhibition worked out at 0% in [10], 14.7% in the experiment on Saccharomyces cerevisiae and 0.5% in experiment [11]. The MIC against Staphylococcus aureus [2], with Staphylococcus aureus [3], in the experiment on Escherichia coli [4], with Escherichia coli [5], against Escherichia coli [6] and with Escherichia coli [7] was > 256 µg/mL each time. Further, the MIC in the experiment on Bacillus subtilis [8] and against Bacillus subtilis [9] was > 256 µg/mL throughout. Further, in [12], half-maximal inhibition (IC50) was put at 18.9 µM.
In turn, `NS(=O)(=O)c1ccc(C(=O)Nc2cccnc2)cc1` showed an inhibition with Escherichia coli [1] of 0%. In addition, the MIC in the experiment with Staphylococcus aureus [2], in the experiment on Staphylococcus aureus [3], with Escherichia coli [4], with Escherichia coli [5], with Escherichia coli [6] and in the experiment with Escherichia coli [7] was > 256 µg/mL throughout. Moreover, the MIC in the experiment on Bacillus subtilis [8] and against Bacillus subtilis [9] was > 256 µg/mL in each case.
In the experiment with Escherichia coli [1], `COC(=O)c1ccc(C(=O)Nc2ccc(-n3ccnc3)nc2)cc1` yielded an inhibition of 0%. For the same molecule, the minimal inhibitory concentration (MIC) against Staphylococcus aureus [2], with Staphylococcus aureus [3], with Escherichia coli [4], in the experiment with Escherichia coli [5], in the experiment with Escherichia coli [6] and with Escherichia coli [7] was > 256 µg/mL in each case. Also, the minimal inhibitory concentration (MIC) in the experiment with Bacillus subtilis [8] and with Bacillus subtilis [9] was > 256 µg/mL throughout.
In the case of `O=C(Nc1ccc(-n2cncn2)nc1)c1ccccc1`, the inhibition in the experiment on Escherichia coli [1] stood at 0%. For the same molecule, the MIC against Staphylococcus aureus [2], with Staphylococcus aureus [3], in the experiment on Escherichia coli [4], with Escherichia coli [5], against Escherichia coli [6] and against Escherichia coli [7] was > 256 µg/mL throughout. Also, the MIC in the experiment with Bacillus subtilis [8] and with Bacillus subtilis [9] was > 256 µg/mL in each case.
For the molecule `O=C(Nc1ccc(-n2cncn2)nc1)c1ccc(C(F)(F)F)cc1`, the inhibition with Escherichia coli [1] was 5.9%. The MIC against Staphylococcus aureus [2], in the experiment on Staphylococcus aureus [3], in the experiment on Escherichia coli [4], with Escherichia coli [5], in the experiment on Escherichia coli [6] and against Escherichia coli [7] was > 256 µg/mL throughout. The MIC with Bacillus subtilis [8] and with Bacillus subtilis [9] was > 256 µg/mL throughout.
In the experiment with Escherichia coli [1], `NS(=O)(=O)c1ccc(NC(=O)c2ccc(-n3cncn3)nc2)cc1` registered an inhibition of 0%. Further, the MIC in the experiment on Staphylococcus aureus [2], in the experiment with Staphylococcus aureus [3], in the experiment on Escherichia coli [4], in the experiment with Escherichia coli [5], against Escherichia coli [6] and with Escherichia coli [7] was > 256 µg/mL each time. Besides, the MIC in the experiment with Bacillus subtilis [8] and against Bacillus subtilis [9] was > 256 µg/mL in each case.
Molecule `NS(=O)(=O)c1ccc(C(=O)Nc2ccc(-c3ccccc3)nc2)cc1` gave an inhibition in the experiment on Escherichia coli [1] of 32.9%. Moreover, the MIC with Staphylococcus aureus [2], in the experiment on Staphylococcus aureus [3], in the experiment with Escherichia coli [4], with Escherichia coli [5], against Escherichia coli [6] and with Escherichia coli [7] was > 256 µg/mL throughout. Moreover, the MIC in the experiment on Bacillus subtilis [8] and against Bacillus subtilis [9] was > 256 µg/mL throughout.
In the experiment on Escherichia coli [1], `NS(=O)(=O)c1ccc(C(=O)Nc2ccc(-c3ccco3)nc2)cc1` showed an inhibition of 12.9%. Moreover, the MIC with Staphylococcus aureus [2], in the experiment on Staphylococcus aureus [3], with Escherichia coli [4], in the experiment with Escherichia coli [5], in the experiment with Escherichia coli [6] and against Escherichia coli [7] was > 256 µg/mL throughout. Also, the MIC in the experiment with Bacillus subtilis [8] and against Bacillus subtilis [9] was > 256 µg/mL in each case.
In the experiment on Escherichia coli [1], `N#Cc1ccc(C(=O)Nc2cnc3ccccc3c2)cc1` registered an inhibition of 0%. The minimal inhibitory concentration (MIC) in the experiment on Staphylococcus aureus [2], in the experiment with Staphylococcus aureus [3], in the experiment with Escherichia coli [4], in the experiment on Escherichia coli [5], in the experiment on Escherichia coli [6] and against Escherichia coli [7] was > 256 µg/mL each time. Further, the MIC in the experiment with Bacillus subtilis [8] and against Bacillus subtilis [9] was > 256 µg/mL in each case.
In the experiment with Escherichia coli [1], `NS(=O)(=O)c1ccc(C(=O)Nc2ccc(N3CCCC3)nc2)cc1` showed an inhibition of 17.9%. The MIC with Staphylococcus aureus [2], with Staphylococcus aureus [3], in the experiment on Escherichia coli [4], with Escherichia coli [5], against Escherichia coli [6] and in the experiment on Escherichia coli [7] was > 256 µg/mL in each case. Also, the MIC in the experiment on Bacillus subtilis [8] and against Bacillus subtilis [9] was > 256 µg/mL throughout.
